For assay [1], the target named is T1, Alpha-1D adrenergic receptor (Rattus norvegicus) (UniProt P23944).
T1 sequence (whole entry): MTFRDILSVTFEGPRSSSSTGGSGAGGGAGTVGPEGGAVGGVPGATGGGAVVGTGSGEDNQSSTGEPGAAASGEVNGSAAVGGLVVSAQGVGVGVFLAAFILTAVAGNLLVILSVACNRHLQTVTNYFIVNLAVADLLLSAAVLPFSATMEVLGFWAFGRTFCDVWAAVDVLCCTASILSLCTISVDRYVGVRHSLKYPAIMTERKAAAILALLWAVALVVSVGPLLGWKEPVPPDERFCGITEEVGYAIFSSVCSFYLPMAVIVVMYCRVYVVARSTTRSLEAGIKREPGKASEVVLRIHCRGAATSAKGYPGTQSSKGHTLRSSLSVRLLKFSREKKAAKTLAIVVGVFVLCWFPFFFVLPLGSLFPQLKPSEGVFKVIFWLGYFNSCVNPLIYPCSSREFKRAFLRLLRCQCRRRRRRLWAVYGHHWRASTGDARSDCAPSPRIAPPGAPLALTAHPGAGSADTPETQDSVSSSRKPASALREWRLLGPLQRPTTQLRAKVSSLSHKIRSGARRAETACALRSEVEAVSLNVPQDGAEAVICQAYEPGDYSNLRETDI
The assay is described as follows: Functional agonism of the compounds to constrict tissue containing the alpha-1D adrenergic receptor in rat aorta. It is filed as tissue-based. The essentials:
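Agonist dose–response curves were run on isolated tissue: rabbit urethra for α1A, rat spleen for α1B, and rat aorta for α1D.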

Assay [2] concerns the target T1, Alpha-1D adrenergic receptor (Rattus norvegicus). The assay is described as follows: Efficacy relative to phenylephrine (PE) constrict tissue containing the alpha-1D adrenergic receptor in rat aorta. The format is functional, tissue-based. The procedure, abridged:
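α1-agonist dose–response curves in isolated tissue: rabbit urethra (α1A), rat spleen (α1B), rat aorta (α1D). Agonist potency and efficacy read from the concentration–response curves.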

Assay [3] in a line: Selectivity is ratio of efficacy of alpha-1B to that of alpha1A adrenoceptor. It is filed as functional.
Assay [4] can be described thus: Selectivity is ratio of efficacy of Alpha-1D to that of alpha-1A adrenoceptor. It is filed as functional.
In assay [5] the target is T2, Alpha-1D adrenergic receptor (Rattus norvegicus, UniProt P23944).
T2 sequence (P23944 whole entry): T1 sequence (whole entry)
The assay is described as follows: In vitro binding affinity towards alpha-1D adrenergic receptor of rat clone in radioligand binding assay. The essentials:
(§1)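 Radioligand binding at α1 subtypes: α1A from rat submaxillary gland, α1B hamster clone, α1D rat clone. Run essentially per an earlier method.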

Assay [6] deals with T3, Alpha-1A adrenergic receptor (Rattus norvegicus, UniProt P43140).
T3 sequence (P43140 whole entry): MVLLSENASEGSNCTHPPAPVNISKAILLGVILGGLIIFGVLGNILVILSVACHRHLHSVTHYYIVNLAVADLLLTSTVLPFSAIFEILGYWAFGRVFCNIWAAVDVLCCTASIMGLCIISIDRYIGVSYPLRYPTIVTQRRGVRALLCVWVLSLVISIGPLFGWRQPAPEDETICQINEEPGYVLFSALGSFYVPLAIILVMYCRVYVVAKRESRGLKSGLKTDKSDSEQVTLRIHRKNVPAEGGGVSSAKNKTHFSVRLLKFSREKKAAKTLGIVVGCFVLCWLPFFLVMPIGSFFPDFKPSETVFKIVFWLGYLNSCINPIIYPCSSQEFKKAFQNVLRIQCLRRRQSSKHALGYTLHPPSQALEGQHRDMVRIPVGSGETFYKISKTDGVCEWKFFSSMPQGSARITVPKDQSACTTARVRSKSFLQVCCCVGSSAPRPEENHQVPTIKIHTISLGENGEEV
The assay is described as follows: In vitro binding affinity towards alpha-1A adrenergic receptor of rat submaxillary gland in radioligand binding assay. The procedure, abridged: as §1

Assay [7] addresses T4, Alpha-2A adrenergic receptor (Rattus norvegicus) (UniProt P22909).
T4 sequence (whole entry): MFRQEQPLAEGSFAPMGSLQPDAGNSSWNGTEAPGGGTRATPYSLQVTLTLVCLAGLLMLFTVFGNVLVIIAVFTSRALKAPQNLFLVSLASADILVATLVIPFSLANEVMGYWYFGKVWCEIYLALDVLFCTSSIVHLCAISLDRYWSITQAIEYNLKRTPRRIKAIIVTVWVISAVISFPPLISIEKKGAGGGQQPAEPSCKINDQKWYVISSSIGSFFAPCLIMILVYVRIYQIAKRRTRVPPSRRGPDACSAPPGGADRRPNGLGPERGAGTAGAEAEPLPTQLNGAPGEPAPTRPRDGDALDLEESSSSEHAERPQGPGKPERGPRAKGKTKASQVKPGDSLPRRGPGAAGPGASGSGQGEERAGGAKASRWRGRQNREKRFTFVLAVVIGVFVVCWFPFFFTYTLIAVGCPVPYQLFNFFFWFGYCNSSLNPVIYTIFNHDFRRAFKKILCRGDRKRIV
Particulars: Vas deferens.

The target in assay [8] is T5, Alpha-1B adrenergic receptor (Rattus norvegicus) (UniProt P15823).
T5 sequence (whole entry): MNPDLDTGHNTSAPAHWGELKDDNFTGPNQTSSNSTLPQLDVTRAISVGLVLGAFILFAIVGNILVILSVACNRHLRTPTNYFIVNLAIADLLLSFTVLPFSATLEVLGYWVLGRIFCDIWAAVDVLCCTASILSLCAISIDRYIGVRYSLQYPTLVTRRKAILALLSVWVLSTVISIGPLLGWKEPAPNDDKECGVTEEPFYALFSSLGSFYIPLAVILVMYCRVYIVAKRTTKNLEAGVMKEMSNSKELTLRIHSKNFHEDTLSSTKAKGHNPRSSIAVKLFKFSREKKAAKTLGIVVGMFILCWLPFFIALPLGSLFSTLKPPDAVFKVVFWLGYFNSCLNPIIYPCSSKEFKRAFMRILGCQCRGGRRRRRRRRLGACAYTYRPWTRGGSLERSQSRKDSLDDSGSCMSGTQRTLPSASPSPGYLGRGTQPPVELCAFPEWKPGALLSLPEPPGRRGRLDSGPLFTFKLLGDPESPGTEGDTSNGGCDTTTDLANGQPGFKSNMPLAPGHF
The assay is described as follows: Efficacy relative to phenylephrine (PE) to constrict tissue containing the alpha-1B adrenergic receptor in rat spleen. It is filed as functional, tissue-based.

What is called Ki is the dissociation constant of the complex between target and ligand, obtained from inhibition or displacement. Read a low Ki as tighter binding.

On to `COc1ccc(OC)c(C(O)CN)c1` (stereo not given) [DESGLYMIDODRINE], for which the pD2 in assay [1] amounted to 5.73. The molecule further gave an Efficacy in assay [2] of 68%. In addition, the Selectivity in assay [3] stood at 12; in assay [4], 1. Also, the affinity in assay [5] corresponds to a Ki of 1.66 µM.
In the case of `CC(N)C(O)c1ccccc1` (stereo not given) [PHENYLPROPANOLAMINE], the figures for the pD2 in assay [1] and in assay [7] were 4.12 and 5.17, respectively. Moreover, the Efficacy in assay [2] was 91%. Moreover, the Ki in assay [6] was 9.77 µM; in assay [5], 8.51 µM. The Selectivity in assay [3] turned out to be 1; in assay [4], 0.2.
For the molecule `O=S(=O)(CC(F)(F)F)Nc1cccc2c1CCCC2c1c[nH]cn1` (single isomer, unassigned; (+)), in assay [6], the “Log Ki” value was -6.91. The molecule also showed a Ki in assay [5] above 10 µM.
The molecule `CN(c1cccc2c1CCCC2c1c[nH]cn1)S(C)(=O)=O` (stereo not given) gave an Efficacy in assay [8] of 21.

For the origin of these results see ChEMBL document CHEMBL1148329, “Synthesis and structure-activity studies on N-[5-(1H-imidazol-4-yl)-5,6,7,8-tetrahydro-1-naphthalenyl]methanesulfonamide, an imidazole-containing alpha(1A)-adrenoceptor agonist” (J Med Chem, 2004).
